Active and inactive are the calls of the source. The calls are words filed in the database; no cut-off is given here.
Assays:
[1] = target: T1, Neuronal acetylcholine receptor; alpha4/beta2 (Homo sapiens, UniProt P17787+P43681); assay: Agonist activity at human nAChR alpha4beta2 expressed in HEK ts201 cells assessed as increase in calcium mobilization at 30 uM measured every 1.5 sec by fluorescence analysis; type: functional, cell-based
[2] = target: T2, Neuronal acetylcholine receptor; alpha3/beta4 (Homo sapiens, UniProt P30926+P32297); assay: Agonist activity at human nAChR alpha3beta4 expressed in HEK ts201 cells assessed as increase in calcium mobilization at 30 uM measured every 1.5 sec by fluorescence analysis; type: functional, cell-based
[3] = target: T1, Neuronal acetylcholine receptor; alpha4/beta2; assay: Negative allosteric modulation of human nAChR alpha4beta2 expressed in HEK ts201 cells assessed as inhibition of epibatidine-induced calcium mobilization measured every 1.5 sec by fluorescence analysis; type: cell-based
Summary of the method: (§1)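 HEK ts201 cells stably expressing human α4β2 or α3β4 nAChRs were plated on poly-L-ornithine-coated wells at 2.0–2.3 × 10^5 cells/well and used ~24 h later. They were washed with HEPES-buffered Krebs and loaded with 50% Calcium 5 NW dye for 1 h at 24 °C in the dark. Test compound was given at 6 concentrations across 0.1–100 µM, with final DMSO 1% at the top concentration. The agonist was 1 µM epibatidine, and fluorescence (ex 485/em 525 nm) was read every ~1.5 s.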

[4] = target: T2, Neuronal acetylcholine receptor; alpha3/beta4; assay: Negative allosteric modulation of human nAChR alpha3beta4 expressed in HEK ts201 cells assessed as inhibition of epibatidine-induced calcium mobilization measured every 1.5 sec by fluorescence analysis; type: cell-based; summary of the method: as §1
[5] = target: T1, Neuronal acetylcholine receptor; alpha4/beta2; assay: Negative allosteric modulation of human nAChR alpha4beta2 expressed in HEK ts201 cells assessed as inhibition of epibatidine-induced calcium mobilization at 0.1 to 100 uM measured every 1.5 sec by fluorescence analysis; type: cell-based; summary of the method: as §1
[6] = target: T2, Neuronal acetylcholine receptor; alpha3/beta4; assay: Negative allosteric modulation of human nAChR alpha3beta4 expressed in HEK ts201 cells assessed as inhibition of epibatidine-induced calcium mobilization at 0.1 to 100 uM measured every 1.5 sec by fluorescence analysis; type: cell-based; summary of the method: as §1
[7] = target: T2, Neuronal acetylcholine receptor; alpha3/beta4; assay: Negative allosteric modulation of human nAChR alpha3beta4 expressed in HEK ts201 cells assessed as decrease in epibatidine-induced calcium mobilization up to 100 uM measured every 1.5 sec by fluorescence analysis; type: cell-based; summary of the method: as §1
[8] = target: T1, Neuronal acetylcholine receptor; alpha4/beta2; assay: Relative selectivity, ratio of IC50 for human nAChR alpha3beta4 expressed in HEK ts201 cells to IC50 for human nAChR alpha4beta2 expressed in HEK ts201 cells; type: cell-based
[9] = target: T1, Neuronal acetylcholine receptor; alpha4/beta2; assay: Negative allosteric modulation of human nAChR alpha4beta2 expressed in HEK ts201 cells assessed as decrease in epibatidine-induced calcium mobilization up to 100 uM measured every 1.5 sec by fluorescence analysis; type: cell-based; summary of the method: as §1
[10] = target: T2, Neuronal acetylcholine receptor; alpha3/beta4; assay: Noncompetitive inhibition of human nAChR alpha3beta4 expressed in HEK ts201 cells assessed as inhibition of epibatidine-induced calcium mobilization at 30 uM measured every 1.5 sec by fluorescence analysis; type: cell-based
Summary of the method: (§2)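 Epibatidine concentration-response curves were run with and without 30 µM modulator in HEK ts201 cells expressing human α4β2 or α3β4 nAChRs. Cells were loaded with Calcium 5 NW dye for 1 h at 24 °C in HEPES-buffered Krebs, and fluorescence (ex 485/em 525 nm) was monitored every ~1.5 s.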

[11] = target: T1, Neuronal acetylcholine receptor; alpha4/beta2; assay: Noncompetitive inhibition of human nAChR alpha4beta2 expressed in HEK ts201 cells assessed as inhibition of epibatidine-induced calcium mobilization at 30 uM measured every 1.5 sec by fluorescence analysis; type: cell-based; summary of the method: as §2

T2 sequence (P30926 whole entry): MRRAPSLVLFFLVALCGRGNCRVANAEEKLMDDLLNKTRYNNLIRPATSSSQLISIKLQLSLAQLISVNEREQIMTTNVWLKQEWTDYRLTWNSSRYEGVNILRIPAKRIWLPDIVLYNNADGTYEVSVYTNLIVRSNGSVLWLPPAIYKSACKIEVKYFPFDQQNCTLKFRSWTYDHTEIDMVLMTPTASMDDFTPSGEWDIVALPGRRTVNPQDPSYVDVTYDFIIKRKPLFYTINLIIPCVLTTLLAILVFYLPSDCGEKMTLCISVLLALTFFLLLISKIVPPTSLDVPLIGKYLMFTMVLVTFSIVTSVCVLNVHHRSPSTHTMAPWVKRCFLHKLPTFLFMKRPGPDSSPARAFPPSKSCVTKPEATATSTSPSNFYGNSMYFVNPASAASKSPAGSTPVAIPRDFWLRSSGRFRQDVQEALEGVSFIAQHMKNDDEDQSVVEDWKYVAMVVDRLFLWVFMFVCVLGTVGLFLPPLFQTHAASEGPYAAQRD
T2 sequence (P32297 whole entry): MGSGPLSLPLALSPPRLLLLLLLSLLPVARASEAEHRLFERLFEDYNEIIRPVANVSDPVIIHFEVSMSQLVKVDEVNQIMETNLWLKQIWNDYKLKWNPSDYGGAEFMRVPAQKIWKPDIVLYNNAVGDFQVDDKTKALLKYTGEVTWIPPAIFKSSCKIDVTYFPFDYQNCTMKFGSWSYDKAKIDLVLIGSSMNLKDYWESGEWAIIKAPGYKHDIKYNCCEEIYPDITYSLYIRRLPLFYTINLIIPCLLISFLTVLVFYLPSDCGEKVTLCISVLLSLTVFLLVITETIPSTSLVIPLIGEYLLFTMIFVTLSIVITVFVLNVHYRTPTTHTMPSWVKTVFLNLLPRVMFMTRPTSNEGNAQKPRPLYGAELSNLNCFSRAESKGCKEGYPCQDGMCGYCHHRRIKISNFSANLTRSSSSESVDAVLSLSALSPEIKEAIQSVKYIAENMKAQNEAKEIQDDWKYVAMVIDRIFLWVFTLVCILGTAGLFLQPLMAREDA
T1 sequence (P17787 whole entry): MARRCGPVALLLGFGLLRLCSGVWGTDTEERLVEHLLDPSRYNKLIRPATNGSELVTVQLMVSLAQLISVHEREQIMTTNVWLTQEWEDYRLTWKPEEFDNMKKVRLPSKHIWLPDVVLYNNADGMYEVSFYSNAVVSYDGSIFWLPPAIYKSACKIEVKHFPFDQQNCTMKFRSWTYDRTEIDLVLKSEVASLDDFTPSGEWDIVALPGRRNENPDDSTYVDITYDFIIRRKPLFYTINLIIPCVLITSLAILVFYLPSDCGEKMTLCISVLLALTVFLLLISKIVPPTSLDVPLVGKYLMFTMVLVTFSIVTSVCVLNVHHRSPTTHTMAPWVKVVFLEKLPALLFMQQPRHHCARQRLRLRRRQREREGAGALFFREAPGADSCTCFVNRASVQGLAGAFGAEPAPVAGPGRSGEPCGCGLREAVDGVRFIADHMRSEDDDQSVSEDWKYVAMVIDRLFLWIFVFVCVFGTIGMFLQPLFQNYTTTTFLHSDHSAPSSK
T1 sequence (P43681 whole entry): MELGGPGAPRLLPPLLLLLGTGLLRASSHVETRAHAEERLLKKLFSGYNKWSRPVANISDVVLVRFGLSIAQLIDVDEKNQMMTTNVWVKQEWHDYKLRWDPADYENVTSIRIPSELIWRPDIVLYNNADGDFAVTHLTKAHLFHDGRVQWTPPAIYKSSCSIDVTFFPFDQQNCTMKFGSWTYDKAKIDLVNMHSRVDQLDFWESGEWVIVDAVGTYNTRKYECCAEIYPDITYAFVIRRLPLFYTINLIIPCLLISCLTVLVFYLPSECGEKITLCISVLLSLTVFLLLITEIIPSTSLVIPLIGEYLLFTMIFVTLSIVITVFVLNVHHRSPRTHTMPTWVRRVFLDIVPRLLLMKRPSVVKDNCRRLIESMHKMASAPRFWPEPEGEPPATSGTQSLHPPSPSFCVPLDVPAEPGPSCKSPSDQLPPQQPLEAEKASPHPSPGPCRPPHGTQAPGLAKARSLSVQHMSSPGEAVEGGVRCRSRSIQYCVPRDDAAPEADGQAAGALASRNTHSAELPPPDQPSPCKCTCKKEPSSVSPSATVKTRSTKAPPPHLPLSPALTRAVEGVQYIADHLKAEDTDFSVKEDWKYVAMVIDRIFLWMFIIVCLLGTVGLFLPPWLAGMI

| Activity [1] | Activity [2] | IC50 [3] [µM] | IC50 [4] [µM] | SMILES | other results |
| --- | --- | --- | --- | --- | --- |
| inactive | inactive |  |  | O=C(CN1CCN(S(=O)(=O)c2ccc(F)cc2)CC1)Nc1ccccc1 |  |
| inactive | inactive |  |  | O=C(CN1CCN(S(=O)(=O)c2ccc(F)cc2)CC1)Nc1ccc2[nH]ncc2c1 |  |
| inactive | inactive |  |  | O=C(CN1CCN(S(=O)(=O)c2ccc(F)cc2)CC1)Nc1ccc(F)cc1 |  |
| inactive | inactive |  |  | O=C(CN1CCN(S(=O)(=O)c2ccc(F)cc2)CC1)Nc1ccccc1F | inhibition [10]: Active; inhibition [11]: Active |
| inactive | inactive | 20.9 | 23.5 | O=C(CN1CCN(S(=O)(=O)c2ccccc2F)CC1)Oc1ccccc1-c1ccccc1 |  |
| inactive | inactive | 23.6 | 17.1 | COc1ccc(S(=O)(=O)N2CCN(CC(=O)Nc3ccc(F)cc3)CC2)cc1 |  |
| inactive | inactive |  |  | O=C(CN1CCN(S(=O)(=O)c2ccccc2F)CC1)Nc1ccc(C(=O)O)cc1 | IC50 [9]: > 100 µM; IC50 [7]: > 100 µM |
| inactive | inactive |  | 95 | COc1ccc(NC(=O)CN2CCN(S(=O)(=O)c3cccnc3)CC2)cc1 | IC50 [9]: > 100 µM |

More lines, now with the values behind:

| SMILES | Activity [1] | Activity [2] | IC50 [3] [µM] | IC50 [4] [µM] | other results |
| --- | --- | --- | --- | --- | --- |
| O=C(CN1CCN(S(=O)(=O)c2ccccc2F)CC1)Nc1cc[nH]n1 | inactive | inactive |  |  |  |
| O=C(CN1CCN(S(=O)(=O)c2ccccc2)CC1)Nc1ccccc1 | inactive | inactive | 9.6 | 16.4 |  |
| O=S(=O)(c1ccc(F)cc1)N1CCNCC1 |  |  |  |  | Activity [5]: inactive; Activity [6]: inactive |
| O=C(CN1CCN(S(=O)(=O)c2cccnc2)CC1)Nc1ccn[nH]1 |  |  | 83 |  | IC50 [7]: > 100 µM |
| COc1ccc(NC(=O)CN2CCN(S(=O)(=O)c3ccc(F)cc3)CC2)cc1 | inactive | inactive |  |  |  |
| COc1ccc(S(=O)(=O)N2CCN(CC(=O)Nc3ccccc3F)CC2)cc1 | inactive | inactive | 13.4 | 15.4 |  |
| COc1ccc(NC(=O)CN2CCN(S(=O)(=O)c3ccccc3F)CC2)cc1 | inactive | inactive | 17.1 | 19.1 | Ratio IC50 [8]: 1.1 |
| O=C(CN1CCN(S(=O)(=O)c2ccc(F)cc2)CC1)Nc1cc[nH]n1 | inactive | inactive |  |  |  |
| O=C(CN1CCN(S(=O)(=O)c2ccccc2F)CC1)Nc1ccccc1F | inactive | inactive |  |  | Ratio IC50 [8]: 12 |
| O=C(CN1CCN(S(=O)(=O)c2cccnc2)CC1)Nc1ccccc1F | inactive | inactive | 20.3 | 49.6 |  |
| COC(=O)c1ccc(NC(=O)CN2CCN(S(=O)(=O)c3ccccc3F)CC2)cc1 | inactive | inactive | 12.4 | 11.2 |  |
| O=C(CN1CCN(S(=O)(=O)c2ccccc2F)CC1)Nc1ccn[nH]1 |  |  |  |  | IC50 [9]: > 100 µM; IC50 [7]: > 100 µM |
| O=C(CN1CCN(S(=O)(=O)c2ccccc2F)CC1)Nc1ccc(F)cc1 | inactive | inactive | 8 | 13.6 |  |
| O=C(CN1CCN(S(=O)(=O)c2cccnc2)CC1)Nc1cc[nH]n1 | inactive | inactive |  |  |  |
| O=C(CN1CCN(S(=O)(=O)c2ccccc2)CC1)Nc1ccccc1F | inactive | inactive | 4.1 | 4.6 |  |
| O=C(CN1CCN(S(=O)(=O)c2ccc(F)cc2)CC1)Oc1ccccc1-c1ccccc1 | inactive | inactive | 12.2 | 23.8 |  |

Reference: ChEMBL document CHEMBL1938370, “Structure-activity relationship studies of sulfonylpiperazine analogues as novel negative allosteric modulators of human neuronal nicotinic receptors” (J Med Chem, 2011)
